Results reported in ChEMBL document CHEMBL1155754, “Samioside, a new phenylethanoid glycoside with free-radical scavenging and antimicrobial activities from Phlomis samia” (J Nat Prod, 2001).
Values after ≈ are worked out from the molar mass of the structure shown. Values belong to the compound of their own block, whether it stands above or below them.

Assays:
Type in all cases: functional
Candida tropicalis = assay: Antimicrobial activity against Candida tropicalis ATCC 13801 by disk diffusion method
Procedure, shortened: (§1)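 Bauer-Kirby disk diffusion against the listed ATCC bacterial and Candida strains. Growth inhibition read as zone of inhibition diameter (mm). Three repeat experiments, reported as averages.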

Nakaseomyces glabratus = assay: Antimicrobial activity against Candida glabrata ATCC 28838 by disk diffusion method; procedure, shortened: as §1
Candida albicans = assay: Antimicrobial activity against Candida albicans ATCC 10231 by disk diffusion method
Procedure, shortened: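 Bauer-Kirby disk diffusion against Candida albicans ATCC 10231; experiments repeated three times, results expressed as average values (zone of inhibition).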

[1] = tested on: Radical scavenging activity; assay: Antioxidant activity assessed as DPPH free radical scavenging activity after 30 mins; design: concentration or dose not given beside the values
Procedure, shortened: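 Sample mixed with DPPH in ethanol and left 30 min at 37 °C. Optical density read at 515 nm. Ethanol replaced DPPH for the blank and DMSO replaced sample for the control. IC50 (amount scavenging 50% of DPPH) came from regression of average percent DPPH reduction against concentration, over three separate tests.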

Klebsiella pneumoniae [2] = assay: Antimicrobial activity against Klebsiella pneumoniae ATCC 13883 by disk diffusion method; procedure, shortened: as §1
Escherichia coli [3] = assay: Antimicrobial activity against Escherichia coli ATCC 25922 by disk diffusion method; procedure, shortened: as §1
Pseudomonas aeruginosa [4] = assay: Antimicrobial activity against Pseudomonas aeruginosa ATCC 27853 by agar dilution method
Procedure, shortened: (§2)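 Agar dilution against the listed ATCC bacterial strains. MIC taken as the lowest concentration preventing visible growth.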

Staphylococcus aureus [5] = assay: Antimicrobial activity against Staphylococcus aureus ATCC 25923 by disk diffusion method; procedure, shortened: as §1
[6] = tested on: Staphylococcus epidermidis; assay: Antimicrobial activity against Staphylococcus epidermidis ATCC 12228 by disk diffusion method; procedure, shortened: as §1
[7] = tested on: Staphylococcus epidermidis; assay: Antimicrobial activity against Staphylococcus epidermidis ATCC 12228 by agar dilution method; procedure, shortened: as §2
Pseudomonas aeruginosa [8] = assay: Antimicrobial activity against Pseudomonas aeruginosa ATCC 27853 by disk diffusion method; procedure, shortened: as §1
Enterobacter cloacae [9] = assay: Antimicrobial activity against Enterobacter cloacae ATCC 13047 by disk diffusion method; procedure, shortened: as §1
Enterobacter cloacae [10] = assay: Antimicrobial activity against Enterobacter cloacae ATCC 13047 by agar dilution method; procedure, shortened: as §2
Staphylococcus aureus [11] = assay: Antimicrobial activity against Staphylococcus aureus ATCC 25923 by agar dilution method; procedure, shortened: as §2
Klebsiella pneumoniae [12] = assay: Antimicrobial activity against Klebsiella pneumoniae ATCC 13883 by agar dilution method; procedure, shortened: as §2
Escherichia coli [13] = assay: Antimicrobial activity against Escherichia coli ATCC 25922 by agar dilution method; procedure, shortened: as §2

SMILES: C[C@@H]1[C@H](O)[C@@H](C)/C=C/C=C/C=C/C=C/C=C/C=C/C=C/[C@H](O[C@@H]2O[C@H](C)[C@@H](O)[C@H](N)[C@@H]2O)C[C@@H]2O[C@](O)(C[C@@H](O)C[C@@H](O)[C@H](O)CC[C@@H](O)C[C@@H](O)CC(=O)O[C@H]1C)C[C@H](O)[C@H]2C(=O)O [AMPHOTERICIN B]
inhibition zone (IZ) (Candida tropicalis): 22 mm
inhibition zone (IZ) (Nakaseomyces glabratus): 24 mm
inhibition zone (IZ) (Candida albicans): 20 mm

SMILES: COc1cc(-c2cc(=O)c3c(O)cc(O)cc3o2)ccc1O
Activity [1]: < 40%

SMILES: O=c1cc(-c2ccc(O)cc2)oc2cc(O)cc(O)c12
Activity [1]: < 40%

SMILES: COc1ccc(-c2oc3cc(O)cc(O)c3c(=O)c2OC)cc1
Activity [1]: < 40%

SMILES: O=C(O)c1cc(O)c(O)c(O)c1 [GALLIC ACID]
IC50 [1]: 17.6 µM

IC50 [1]: 23.8 µM
MIC (Pseudomonas aeruginosa [4]): 850 µg/mL (≈ 1120 µM)
MIC [7]: 480 µg/mL (≈ 634 µM)
MIC (Enterobacter cloacae [10]): 890 µg/mL (≈ 1180 µM)
MIC (Staphylococcus aureus [11]): 460 µg/mL (≈ 608 µM)
MIC (Klebsiella pneumoniae [12]): 790 µg/mL (≈ 1040 µM)
MIC (Escherichia coli [13]): 520 µg/mL (≈ 687 µM)
SMILES: C[C@@H]1O[C@@H](O[C@@H]2[C@@H](O)[C@H](OCCc3ccc(O)c(O)c3)O[C@H](CO)[C@H]2OC(=O)/C=C/c2ccc(O)c(O)c2)[C@H](O)[C@H](O)[C@H]1O[C@@H]1OC[C@](O)(CO)[C@H]1O [SAMIOSIDE]
inhibition zone (IZ) (Candida tropicalis): 10 mm
Activity [1]: > 70%
inhibition zone (IZ) (Klebsiella pneumoniae [2]): 11 mm
inhibition zone (IZ) (Escherichia coli [3]): 15 mm
inhibition zone (IZ) (Staphylococcus aureus [5]): 12 mm
inhibition zone (IZ) (Nakaseomyces glabratus): 11 mm
inhibition zone (IZ) [6]: 16 mm
inhibition zone (IZ) (Pseudomonas aeruginosa [8]): 10 mm
inhibition zone (IZ) (Enterobacter cloacae [9]): 10 mm
inhibition zone (IZ) (Candida albicans): 8 mm

IC50 [1]: 48.9 µM
MIC (Staphylococcus aureus [11]): 400 µg/mL (≈ 640 µM)
SMILES: C[C@@H]1O[C@@H](O[C@@H]2[C@@H](O)[C@H](OCCc3ccc(O)c(O)c3)O[C@H](CO)[C@H]2OC(=O)/C=C/c2ccc(O)c(O)c2)[C@H](O)[C@H](O)[C@H]1O [ACETOSIDE]
Activity [1]: > 70%

IC50 [1]: 66.7 µM
SMILES: O=C(O)/C=C/c1ccc(O)c(O)c1 [CAFFEIC ACID]

MIC (Pseudomonas aeruginosa [4]): 8.8 µg/mL (≈ 18.5 µM)
MIC [7]: 4 µg/mL (≈ 8.41 µM)
MIC (Enterobacter cloacae [10]): 8 µg/mL (≈ 16.8 µM)
MIC (Staphylococcus aureus [11]): 4 µg/mL (≈ 8.41 µM)
MIC (Klebsiella pneumoniae [12]): 8 µg/mL (≈ 16.8 µM)
MIC (Escherichia coli [13]): 10 µg/mL (≈ 21 µM)
SMILES: CCN[C@@H]1C[C@H](N)[C@@H](O[C@H]2OC(CN)=CC[C@H]2N)[C@H](O)[C@H]1O[C@H]1OC[C@](C)(O)[C@H](NC)[C@H]1O [NETILMICIN]
inhibition zone (IZ) (Klebsiella pneumoniae [2]): 25 mm
inhibition zone (IZ) (Escherichia coli [3]): 23 mm
inhibition zone (IZ) (Staphylococcus aureus [5]): 22 mm
inhibition zone (IZ) [6]: 24 mm
inhibition zone (IZ) (Pseudomonas aeruginosa [8]): 20 mm
inhibition zone (IZ) (Enterobacter cloacae [9]): 22 mm
